Results published in ChEMBL document CHEMBL4622871, “Synthesis, biological evaluation of benzothiazole derivatives bearing a 1,3,4-oxadiazole moiety as potential anti-oxidant and anti-inflammatory agents” (Bioorg Med Chem Lett, 2020).
One block for each molecule: values may come before it.

Assays:
[1] = Antioxidant activity assessed as hydrogen peroxide scavenging activity at 100 ug/ml relative to control; assay type: functional
[2] = molecular target: T1, Prostaglandin G/H synthase 2 (Homo sapiens) (UniProt P35354); experiment: Inhibition of COX2 (unknown origin) at 10 umol/l by ELISA relative to control
T1 sequence (whole entry): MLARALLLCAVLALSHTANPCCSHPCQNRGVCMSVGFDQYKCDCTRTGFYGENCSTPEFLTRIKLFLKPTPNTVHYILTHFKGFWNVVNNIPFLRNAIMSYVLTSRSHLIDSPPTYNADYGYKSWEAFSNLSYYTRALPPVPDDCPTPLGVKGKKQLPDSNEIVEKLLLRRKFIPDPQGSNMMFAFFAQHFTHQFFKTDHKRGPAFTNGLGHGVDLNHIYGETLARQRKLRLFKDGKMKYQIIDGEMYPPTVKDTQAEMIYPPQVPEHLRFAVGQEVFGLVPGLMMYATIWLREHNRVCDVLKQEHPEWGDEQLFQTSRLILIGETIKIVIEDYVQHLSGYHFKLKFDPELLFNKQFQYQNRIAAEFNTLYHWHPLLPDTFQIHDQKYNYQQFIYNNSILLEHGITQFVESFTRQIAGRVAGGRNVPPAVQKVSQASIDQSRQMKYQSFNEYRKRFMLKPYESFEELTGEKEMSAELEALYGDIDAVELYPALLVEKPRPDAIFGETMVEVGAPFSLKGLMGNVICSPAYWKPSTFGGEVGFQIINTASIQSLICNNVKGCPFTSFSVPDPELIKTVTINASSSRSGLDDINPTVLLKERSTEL

Mus musculus [3] = experiment: Antiinflammatory activity in para-xylene-induced mouse model of ear swelling assessed as inhibition in swelling rate at 100 mg/kg, po treated for 24 hrs followed by xylene addition relative to control; assay type: functional
Summary of the method: (§1)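 Mouse ear edema induced by para-xylene. A single oral dose of 100 mg/kg was given at set intervals (1, 2, 3, 4, 5 or 24 h) before xylene was applied. Each group had 5 mice. The inhibition rate (%) was taken relative to the vehicle group. Indomethacin at 100 mg/kg served as the reference.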

Mus musculus [4] = experiment: Antiinflammatory activity in para-xylene-induced mouse model of ear swelling assessed as inhibition in swelling rate at 100 mg/kg, po treated for 4 hrs followed by xylene addition relative to control; assay type: functional; summary of the method: as §1
Mus musculus [5] = experiment: Antiinflammatory activity in para-xylene-induced mouse model of ear swelling assessed as inhibition in swelling rate at 100 mg/kg, po treated for 2 hrs followed by xylene addition relative to control; assay type: functional; summary of the method: as §1
Mus musculus [6] = experiment: Antiinflammatory activity in para-xylene-induced mouse model of ear swelling assessed as inhibition in swelling rate at 25 mg/kg, po treated for 2 hrs followed by xylene addition relative to control; assay type: functional
Summary of the method: (§2)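 Mouse ear edema induced by para-xylene. Oral doses were 25, 50 or 100 mg/kg, given 2 h before xylene was applied. Each group had 5 mice. The inhibition rate (%) was taken relative to the vehicle group, with indomethacin as the positive control.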

Mus musculus [7] = experiment: Antiinflammatory activity in para-xylene-induced mouse model of ear swelling assessed as inhibition in swelling rate at 100 mg/kg, po treated for 1 hr followed by xylene addition relative to control; assay type: functional; summary of the method: as §1
Mus musculus [8] = experiment: Antiinflammatory activity in para-xylene-induced mouse model of ear swelling assessed as inhibition in swelling rate at 50 mg/kg, po treated for 2 hrs followed by xylene addition relative to control; assay type: functional; summary of the method: as §2
Mus musculus [9] = experiment: Antiinflammatory activity in para-xylene-induced mouse model of ear swelling assessed as inhibition in swelling rate at 100 mg/kg, po treated for 5 hrs followed by xylene addition relative to control; assay type: functional; summary of the method: as §1
Mus musculus [10] = experiment: Antiinflammatory activity in para-xylene-induced mouse model of ear swelling assessed as inhibition in swelling rate at 100 mg/kg, ip relative to control; assay type: functional
Summary of the method: (§3)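 Mouse ear swelling induced by para-xylene. Dosing was 100 mg/kg intraperitoneal with DMSO as vehicle, and the vehicle group was also given 100. Each group had 5 mice. Edema was recorded in mg as mean ± S.D., and the inhibition rate (%) was taken relative to the vehicle group. Indomethacin at 100 mg/kg served as the reference.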

Mus musculus [11] = experiment: Antiinflammatory activity in para-xylene-induced mouse model of ear swelling assessed as inhibition in swelling rate at 100 mg/kg, po treated for 3 hrs followed by xylene addition relative to control; assay type: functional; summary of the method: as §1
Mus musculus [12] = experiment: Antiinflammatory activity in para-xylene-induced mouse model of ear swelling assessed as edema at 100 mg/kg, ip (reference value: 8.70 +/- 0.90 mg); assay type: functional; summary of the method: as §3
[13] = Antioxidant activity assessed as hydroxyl radical scavenging activity by spectrophotometric analysis; assay type: functional
Summary of the method: (§4)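 Radical scavenging by ABTS, DPPH or hydroxyl radical, read spectrophotometrically. Activity was calculated from the percentage decrease in absorbance, with resveratrol as the positive control. Values are given with the standard deviation (SD).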

[14] = Antioxidant activity assessed as ABTS radical scavenging activity by spectrophotometric analysis; assay type: functional; summary of the method: as §4
[15] = Antioxidant activity assessed as DPPH radical scavenging activity by spectrophotometric analysis; assay type: functional; summary of the method: as §4

Structure (SMILES): C/C(=N\c1ccc([N+](=O)[O-])cc1)N1N=C(c2ccc(-c3ccccc3)cc2)OC1c1ccccc1O (stereo not given)
Activity [1]: < 51.2%

inhibition [2]: 35%
Structure (SMILES): Cc1cccc(-c2nnc(COc3ccc(/C=N/Nc4nc5ccccc5s4)cc3)o2)c1

Structure (SMILES): COc1ccc2c(c1)c(CC(=O)O)c(C)n2C(=O)c1ccc(Cl)cc1 [INDOMETHACIN]
inhibition in vivo at 100 mg/kg (Mus musculus [3]): 12.5% | inhibition in vivo at 100 mg/kg (Mus musculus [4]): 30.4% | inhibition in vivo at 100 mg/kg (Mus musculus [5]): 52.3 to 58.3% | inhibition in vivo at 25 mg/kg (Mus musculus [6]): 19.1% | inhibition in vivo at 100 mg/kg (Mus musculus [7]): 25.3% | inhibition in vivo at 50 mg/kg (Mus musculus [8]): 25.9% | inhibition in vivo at 100 mg/kg (Mus musculus [9]): 19.2% | inhibition in vivo at 100 mg/kg (Mus musculus [10]): 43.6% | inhibition in vivo at 100 mg/kg (Mus musculus [11]): 46.1% | Activity (Mus musculus [12]): 5.15 mg

IC50 [13]: 370000 µM | IC50 [14]: 1420 µM | IC50 [15]: 990 µM
Structure (SMILES): Oc1ccc(/C=C/c2cc(O)cc(O)c2)cc1 [RESVERATROL]
